Laboratory results from ChEMBL document CHEMBL2434898, “New β-phospholactam as a carbapenem transition state analog: Synthesis of a broad-spectrum inhibitor of metallo-β-lactamases” (Bioorg Med Chem Lett, 2013).
Calls of active or inactive are those of the source. The rule behind the calls is not given here.

What was measured:
[1] = Inhibition of Metallo-beta-lactamase Bla2 (unknown origin) assessed as inhibition of nitrocefin hydrolysis preincubated at 100 uM before substrate addition by spectrophotometry; conditions: TDE = time-dependent effect
[2] = Inhibition of Metallo-beta-lactamase NDM1 (unknown origin) assessed as inhibition of nitrocefin hydrolysis preincubated at 100 uM for 30 mins before substrate addition by spectrophotometry
Summary of the method: (§1)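 Each enzyme (IMP-1, CcrA, Bla2, NDM-1 of subclass B1; L1 of B3) was pre-incubated with inhibitor in DMSO for 30 min, then substrate hydrolysis was measured. Results are given as percent inhibition.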

[3] = Inhibition of metallo-beta-lactamase L1 (unknown origin) assessed as inhibition of nitrocefin hydrolysis preincubated at 100 before substrate addition by spectrophotometry; conditions: TDE = time-dependent effect
[4] = Inhibition of Metallo-beta-lactamase CcrA (unknown origin) assessed as inhibition of nitrocefin hydrolysis preincubated at 100 uM before substrate addition by spectrophotometry; conditions: TDE = time-dependent effect
[5] = Inhibition of Metallo-beta-lactamase NDM1 (unknown origin) assessed as inhibition of nitrocefin hydrolysis preincubated at 100 uM before substrate addition by spectrophotometry; conditions: TDE = time-dependent effect
[6] = Activation of metallo-beta-lactamase CcrA (unknown origin) assessed as hydrolysis of nitrocefin at 100 uM by spectrophotometry
Summary of the method: (§2)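 Purified metallo-β-lactamases (subclass B1: IMP-1, CcrA, Bla2, NDM-1; B3: L1) were mixed with inhibitor dissolved in DMSO with no pre-incubation before the hydrolysis assay. Activity is reported as percent inhibition.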

[7] = Inhibition of Metallo-beta-lactamase CcrA (unknown origin) assessed as inhibition of nitrocefin hydrolysis preincubated at 100 uM for 30 mins before substrate addition by spectrophotometry; summary of the method: as §1
[8] = Inhibition of Metallo-beta-lactamase IMP-1 (unknown origin) assessed as inhibition of nitrocefin hydrolysis preincubated at 100 uM before substrate addition by spectrophotometry; conditions: TDE = time-dependent effect
[9] = Inhibition of Metallo-beta-lactamase IMP-1 (unknown origin) assessed as inhibition of nitrocefin hydrolysis preincubated at 100 uM for 30 mins before substrate addition by spectrophotometry; summary of the method: as §1
[10] = Inhibition of metallo-beta-lactamase L1 (unknown origin) assessed as inhibition of nitrocefin hydrolysis preincubated at 100 uM for 30 mins before substrate addition by spectrophotometry; summary of the method: as §1
[11] = Activation of metallo-beta-lactamase NDM1 (unknown origin) assessed as hydrolysis of nitrocefin at 100 uM by spectrophotometry; summary of the method: as §2
[12] = Inhibition of Metallo-beta-lactamase Bla2 (unknown origin) assessed as inhibition of nitrocefin hydrolysis preincubated at 100 uM for 30 mins before substrate addition by spectrophotometry; summary of the method: as §1
[13] = Inhibition of Metallo-beta-lactamase L1 (unknown origin) assessed as inhibition of nitrocefin hydrolysis at 100 uM by spectrophotometry; summary of the method: as §2
[14] = Inhibition of Metallo-beta-lactamase IMP-1 (unknown origin) assessed as inhibition of nitrocefin hydrolysis at 100 uM by spectrophotometry; summary of the method: as §2
[15] = Inhibition of Metallo-beta-lactamase Bla2 (unknown origin) assessed as inhibition of nitrocefin hydrolysis at 100 uM by spectrophotometry; summary of the method: as §2

CC(=O)OC1C2CCC(C(=O)O)N2P1(=O)O (stereo not given)
inhibition [1]: tde | inhibition [2]: 53% | inhibition [3]: tde | inhibition [4]: tde | inhibition [5]: tde | Activity [6]: Active | inhibition [7]: 69% | inhibition [8]: tde | inhibition [9]: 70% | inhibition [10]: 70% | Activity [11]: Active | inhibition [12]: 94% | inhibition [13]: 37% | inhibition [14]: 48% | inhibition [15]: 22%
